The record followed here is ChEMBL document CHEMBL1148584, “Effect of polyamine homologation on the transport and biological properties of heterocyclic amidines” (J Med Chem, 2006).

Bounds are passed on as bounds.

One data set concerns L1210. Nature of the data set: Intracellular level of conjugate in L1210 cells in the absence of DFMO at 25 uM. Format: functional, cell-based. To be noted: Mus musculus. In short, it runs like this:
(§1)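 L1210 cells in RPMI 1640/10% FCS with 2 mM aminoguanidine, seeded at 4 × 10⁴ cells/mL. Conjugate, with or without 5 mM DFMO, added at seeding; cells cultured 48 h, washed in cold NaCl, and extracted with 0.2 N HClO₄. Conjugate and free putrescine, spermidine and spermine quantified by ion-pair HPLC (UV 254 nm, fluorescence ex 345/em 455 nm); normalised to protein. Student's t-test, p<0.05.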
Regarding `CN(c1ccccc1)C1c2ccccc2N=C(NCCCNCCCCN)C1(C)C` (stereo unspecified), the Drug uptake amounted to 0.64 nmol/mg.

A further data set deals with L1210. Nature of the data set: Intracellular level of putrescine in L1210 cells in the presence of DFMO at 10 uM. Format: functional, cell-based. To be noted: Mus musculus. In short, it runs like this: as §1
Consider `CN(c1ccccc1)C1c2ccccc2N=C(NCCCNCCCCNCCCN)C1(C)C` (stereo unspecified), for which the Drug uptake was found to be 0.02 nmol/mg.
Same read-out and setting: with `CNc1cccc2c1[C@H](C)C[C@]1(C)C(NCCCNCCCCNCCCN)=Nc3ccccc3[C@H]21` the figure was 0.04 nmol/mg.

The subject of another data set is L1210. As to the kind of experiment: Intracellular level of spermidine in L1210 cells in the presence of DFMO at 10 uM. The format is functional, cell-based. The conditions noted are these: Mus musculus. A digest of the protocol:
as §1
As to `CN(c1ccccc1)C1c2ccccc2N=C(NCCCNCCCCNCCCN)C1(C)C` (stereo unspecified), the Drug uptake was found to be 0.6 nmol/mg.
The same measure, in the same setting: with `CNc1cccc2c1[C@H](C)C[C@]1(C)C(NCCCNCCCCNCCCN)=Nc3ccccc3[C@H]21` the figure was 0.51 nmol/mg.

Another data set relates to L1210. As to the kind of experiment: Intracellular level of conjugate in L1210 cells in the absence of DFMO at 10 uM. The format is functional, cell-based. The conditions noted are these: Mus musculus. A digest of the protocol: as §1
The compound `CN(c1ccccc1)C1c2ccccc2N=C(NCCCNCCCCNCCCN)C1(C)C` (stereo unspecified) came in with a Drug uptake of 1.8 nmol/mg.
Still for that read-out and setting: with `CNc1cccc2c1[C@H](C)C[C@]1(C)C(NCCCNCCCCNCCCN)=Nc3ccccc3[C@H]21` the figure was 0.95 nmol/mg.

The test system of the next data set is CHO-MG. As to the kind of experiment: Inhibition of cell growth in CHO-MG cells in the presence of DFMO. The format is functional, cell-based. To be noted: Cricetulus griseus. A digest of the protocol: (§2)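 L1210 cells seeded at 5 × 10⁴ cells/mL with conjugate added at seeding; CHO/CHO-MG plated at 2 × 10³ cells/mL with conjugate added after overnight (24 h). 5 mM DFMO added together with conjugate; medium contains 2 mM aminoguanidine. After 48 h, growth read by MTT formazan absorbance at 540 nm. IC50 is 50% growth inhibition; mean of three determinations.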
In the case of `CNc1cccc2c1[C@H](C)C[C@]1(C)C(NCCCNCCCCNCCCN)=Nc3ccccc3[C@H]21`, the IC50 was found to be 23 µM.
Regarding `CN(c1ccccc1)C1c2ccccc2N=C(NCCCNCCCCN)C1(C)C` (stereo unspecified), the IC50 is more than 100 µM.

A further data set has as its target Phosphodiesterase 1 (Bos taurus, UniProt Q01061+P14100). As to the kind of experiment: Inhibition of bovine calmodulin-activated cAMP dependent phosphodiesterase. The format is protein assay.
Settings: not given
A digest of the protocol: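 Crude bovine heart PDE preparation containing calmodulin and Ca²⁺ (0.2 milliunit). Incubated 20 min at 37 °C with 0.1 mM [8-³H]cAMP and graded drug concentrations in 30 mM Tris-HCl, 3 mM MgSO₄, 0.6 mM AMP. Stopped with ZnSO₄; Ba(OH)₂ precipitated AMP with BaSO₄; supernatant radioactivity counted. IC50 is the concentration giving 50% inhibition.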
As for `CN(c1ccccc1)C1c2ccccc2N=C(NCCCNCCCCNCCCN)C1(C)C` (stereo unspecified), the IC50 came to 8 µM.
On the same count and under the same terms, with `CNc1cccc2c1[C@H](C)C[C@]1(C)C(NCCCNCCCCNCCCN)=Nc3ccccc3[C@H]21` the figure was 10 µM; with `CN(c1ccccc1)C1c2ccccc2N=C(NCCCNCCCCN)C1(C)C` (stereo unspecified), 30 µM.

A further data set deals with CHO-MG. Nature of the data set: Cellular uptake in CHO-MG cells at 25 uM. Format: ADME, cell-based, Cricetulus griseus. To be noted: chinese hamster. A digest of the protocol:
(§3)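 CHO (RPMI 1640, 10% FCS, 2 mM aminoguanidine) and CHO-MG (plus L-proline) cells seeded at 2 × 10⁵ cells/mL. Conjugate added 24 h after seeding and cells harvested 24 h later, then washed in cold 0.14 M NaCl and sonicated in 0.2 N HClO₄. Supernatant analysed by ion-pair reversed-phase HPLC (n-octanesulfonate), expressed as nmol/mg protein; mean ± SD of three determinations.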
For the compound `CNc1cccc2c1[C@H](C)C[C@]1(C)C(NCCCNCCCCNCCCN)=Nc3ccccc3[C@H]21`, the Drug uptake was 2.1 nmol/mg.
The same measure, in the same setting: to `CN(c1ccccc1)C1c2ccccc2N=C(NCCCNCCCCN)C1(C)C` (stereo unspecified) belongs 3.1 nmol/mg.

A further data set concerns L1210. Nature of the data set: Intracellular level of conjugate in L1210 cells in the presence of DFMO at 25 uM. The conditions noted are these: Mus musculus. Format: functional, cell-based. In short, it runs like this:
as §1
For the compound `CN(c1ccccc1)C1c2ccccc2N=C(NCCCNCCCCN)C1(C)C` (stereo unspecified), the Drug uptake was determined as 0.66 nmol/mg.

Another data set relates to L1210. Nature of the data set: Intracellular level of putrescine in L1210 cells in the absence of DFMO at 25 uM. Format: functional, cell-based. To be noted: Mus musculus. In short, it runs like this:
as §1
The compound `CN(c1ccccc1)C1c2ccccc2N=C(NCCCNCCCCN)C1(C)C` (stereo unspecified) showed a Drug uptake of 0.65 nmol/mg.

A further data set relates to L1210. As to the kind of experiment: Intracellular level of spermidine in L1210 cells in the presence of DFMO at 25 uM. The conditions noted are these: Mus musculus. Format: functional, cell-based. A digest of the protocol:
as §1
As for `CN(c1ccccc1)C1c2ccccc2N=C(NCCCNCCCCN)C1(C)C` (stereo unspecified), the Drug uptake came to 1.4 nmol/mg.

Test system in the next data set: not listed separately
As to the kind of experiment: Selectivity for uptake CHO cell line over CHO-MG cell line at 50 uM. The format is functional, Cricetulus griseus.
Settings: not given
A digest of the protocol:
(§4)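 Ratio of intracellular conjugate level in CHO over CHO-MG cells. Both lines were exposed to conjugate 24 h after seeding at 2 × 10⁵ cells/mL, for 24 h with 2 mM aminoguanidine in the medium. Levels were measured by ion-pair HPLC of perchloric extracts and normalised to protein (nmol/mg).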
On to `CN(c1ccccc1)C1c2ccccc2N=C(NCCCNCCCCNCCCN)C1(C)C` (stereo unspecified), for which the Selectivity ratio was determined as 1.

For a further data set, the system named is L1210. Nature of the data set: Intracellular level of spermidine in L1210 cells in the absence of DFMO at 10 uM. Format: functional, cell-based. The conditions noted are these: Mus musculus. In short, it runs like this:
as §1
`CN(c1ccccc1)C1c2ccccc2N=C(NCCCNCCCCNCCCN)C1(C)C` (stereo unspecified): the Drug uptake was determined as 16 nmol/mg.
Same read-out and setting: to `CNc1cccc2c1[C@H](C)C[C@]1(C)C(NCCCNCCCCNCCCN)=Nc3ccccc3[C@H]21` belongs 16 nmol/mg.

In another data set the test system is L1210. As to the kind of experiment: Intracellular level of spermidine in L1210 cells in the absence of DFMO at 25 uM. The format is functional, cell-based. To be noted: Mus musculus. In short, it runs like this:
as §1
Turning to `CN(c1ccccc1)C1c2ccccc2N=C(NCCCNCCCCN)C1(C)C` (stereo unspecified), the Drug uptake is 21 nmol/mg.

Another data set concerns L1210. Nature of the data set: Intracellular level of spermine in L1210 cells in the presence of DFMO at 25 uM. The conditions noted are these: Mus musculus. The format is functional, cell-based. In short, it runs like this:
as §1
For the compound `CN(c1ccccc1)C1c2ccccc2N=C(NCCCNCCCCN)C1(C)C` (stereo unspecified), the Drug uptake amounted to 10 nmol/mg.

In a further data set the test system is L1210. As to the kind of experiment: Intracellular level of spermine in L1210 cells in the absence of DFMO at 25 uM. Format: functional, cell-based. To be noted: Mus musculus. A digest of the protocol:
as §1
On to `CN(c1ccccc1)C1c2ccccc2N=C(NCCCNCCCCN)C1(C)C` (stereo unspecified), for which the Drug uptake was determined as 10 nmol/mg.

For a further data set, the system named is L1210. As to the kind of experiment: Intracellular level of conjugate in L1210 cells in the presence of DFMO at 10 uM. To be noted: Mus musculus. The format is functional, cell-based. In short, it runs like this: as §1
`CN(c1ccccc1)C1c2ccccc2N=C(NCCCNCCCCNCCCN)C1(C)C` (stereo unspecified): the Drug uptake stood at 2.6 nmol/mg.
Same read-out and setting: to `CNc1cccc2c1[C@H](C)C[C@]1(C)C(NCCCNCCCCNCCCN)=Nc3ccccc3[C@H]21` belongs 2.1 nmol/mg.

A further data set relates to L1210. Nature of the data set: Intracellular level of putrescine in L1210 cells in the absence of DFMO at 10 uM. The format is functional, cell-based. The conditions noted are these: Mus musculus. In short, it runs like this:
as §1
As for `CN(c1ccccc1)C1c2ccccc2N=C(NCCCNCCCCNCCCN)C1(C)C` (stereo unspecified), the Drug uptake amounted to 0.41 nmol/mg.
Still for that read-out and setting: with `CNc1cccc2c1[C@H](C)C[C@]1(C)C(NCCCNCCCCNCCCN)=Nc3ccccc3[C@H]21` the figure was 1.4 nmol/mg.

For another data set, the system named is L1210. As to the kind of experiment: Intracellular level of putrescine in L1210 cells in the presence of DFMO at 25 uM. The format is functional, cell-based. The conditions noted are these: Mus musculus. A digest of the protocol:
as §1
On to `CN(c1ccccc1)C1c2ccccc2N=C(NCCCNCCCCN)C1(C)C` (stereo unspecified), for which the Drug uptake stood at 0.12 nmol/mg.

Test system in another data set: not listed separately
As to the kind of experiment: Selectivity for uptake in CHO cell line over CHO-MG cell line at 25 uM. The format is functional, Cricetulus griseus.
Settings: not given
In short, it runs like this:
as §4
Turning to `CNc1cccc2c1[C@H](C)C[C@]1(C)C(NCCCNCCCCNCCCN)=Nc3ccccc3[C@H]21`, the Selectivity ratio was 1.
Same read-out and setting: to `CN(c1ccccc1)C1c2ccccc2N=C(NCCCNCCCCN)C1(C)C` (stereo unspecified) belongs 1.

In the next data set the test system is CHO. Nature of the data set: Cellular uptake in CHO cells at 25 uM. The format is ADME, cell-based, Cricetulus griseus. To be noted: chinese hamster. A digest of the protocol:
as §3
In turn, `CNc1cccc2c1[C@H](C)C[C@]1(C)C(NCCCNCCCCNCCCN)=Nc3ccccc3[C@H]21` came in with a Drug uptake of 2.2 nmol/mg.
Still for that read-out and setting: with `CN(c1ccccc1)C1c2ccccc2N=C(NCCCNCCCCN)C1(C)C` (stereo unspecified) the figure was 2.9 nmol/mg.

For a further data set, the system named is L1210. Nature of the data set: Intracellular level of spermine in L1210 cells in the absence of DFMO at 10 uM. Format: functional, cell-based. To be noted: Mus musculus. A digest of the protocol: as §1
Turning to `CN(c1ccccc1)C1c2ccccc2N=C(NCCCNCCCCNCCCN)C1(C)C` (stereo unspecified), the Drug uptake came out at 9.5 nmol/mg.
On the same count and under the same terms, with `CNc1cccc2c1[C@H](C)C[C@]1(C)C(NCCCNCCCCNCCCN)=Nc3ccccc3[C@H]21` the figure was 8.2 nmol/mg.

In a further data set the test system is L1210. Nature of the data set: Inhibition of cell growth in L1210 cells in the presence of DFMO. The format is functional, cell-based. The conditions noted are these: Mus musculus. In short, it runs like this: as §2
For `CN(c1ccccc1)C1c2ccccc2N=C(NCCCNCCCCNCCCN)C1(C)C` (stereo unspecified), the IC50 is 2.3 µM.
With `CNc1cccc2c1[C@H](C)C[C@]1(C)C(NCCCNCCCCNCCCN)=Nc3ccccc3[C@H]21`, the IC50 was 2.4 µM.

In another data set the test system is CHO. As to the kind of experiment: Inhibition of cell growth in CHO cells in the presence of DFMO. Format: functional, cell-based. The conditions noted are these: Cricetulus griseus. A digest of the protocol:
as §2
As for `CNc1cccc2c1[C@H](C)C[C@]1(C)C(NCCCNCCCCNCCCN)=Nc3ccccc3[C@H]21`, the IC50 amounted to 11 µM.

A further data set deals with CHO. As to the kind of experiment: Cellular uptake in CHO cells at 50 uM. Format: ADME, cell-based, Cricetulus griseus. The conditions noted are these: chinese hamster. A digest of the protocol:
as §3
Turning to `CN(c1ccccc1)C1c2ccccc2N=C(NCCCNCCCCNCCCN)C1(C)C` (stereo unspecified), the Drug uptake is on record as 3.3 nmol/mg.

The subject of the next data set is L1210. As to the kind of experiment: Intracellular level of spermine in L1210 cells in the presence of DFMO at 10 uM. Format: functional, cell-based. To be noted: Mus musculus. A digest of the protocol: as §1
`CN(c1ccccc1)C1c2ccccc2N=C(NCCCNCCCCNCCCN)C1(C)C` (stereo unspecified): the Drug uptake is 7.6 nmol/mg.
Same read-out and setting: to `CNc1cccc2c1[C@H](C)C[C@]1(C)C(NCCCNCCCCNCCCN)=Nc3ccccc3[C@H]21` belongs 7.3 nmol/mg.

In another data set the test system is CHO-MG. As to the kind of experiment: Cellular uptake in CHO-MG cells at 50 uM. Format: ADME, cell-based, Cricetulus griseus. To be noted: chinese hamster. In short, it runs like this:
as §3
As for `CN(c1ccccc1)C1c2ccccc2N=C(NCCCNCCCCNCCCN)C1(C)C` (stereo unspecified), the Drug uptake was determined as 3.2 nmol/mg.
